The text below walks through data of ChEMBL document CHEMBL3098117, “Identification and optimization of an aminoalcohol-carbazole series with antimalarial properties” (ACS Med Chem Lett, 2013).

Data set [1] has as its system Plasmodium falciparum. Put plainly: Antimalarial activity against Plasmodium falciparum K1 infected in human RBC after 72 hrs by hypoxanthine incorporation assay in presence of serum albumin. The note with it: for IC50: K1, 72 h. The format is functional, organism-based. The method, boiled down: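 Mixture of drug, human red blood cells and P. falciparum incubated 3 days (72 h) with serum albumin present; growth read as hypoxanthine incorporation.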

The test system of data set [2] is Plasmodium falciparum. Put plainly: Antimalarial activity against chloroquine-resistant Plasmodium falciparum K1 infected in human RBC. The format is functional, organism-based. The method in brief: (§1)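 P. falciparum cultured with test drug in human red blood cells for 3 days. Growth read out as hypoxanthine incorporation.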
The target of the next data set is Cytochrome P450 2C19 (Homo sapiens, UniProt P33261). Put plainly: Inhibition of human recombinant CYP2C19 expressed in baculovirus-infected insect cells preincubated for 15 mins followed by substrate addition measured after 30 mins by luminescence assay. Type of data set: ADME. The note with it: recombinant enzyme, 0.5 h.
The target of another data set is Cytochrome P450 3A4 (Homo sapiens, UniProt P08684). Nature of the data set: Inhibition of human recombinant CYP3A4 expressed in baculovirus-infected insect cells preincubated for 15 mins followed by substrate addition measured after 30 mins by luminescence assay. The note with it: recombinant enzyme, 0.5 h. Type of data set: ADME.
The target in data set [3] is Voltage-gated inwardly rectifying potassium channel KCNH2 (Homo sapiens, UniProt Q12809). Put plainly: Inhibition of human ERG expressed in CHO cells. The format is cell-based.
The next data set addresses T1, Cytochrome P450 2B6 (Homo sapiens, UniProt P20813).
T1 sequence (P20813 whole entry): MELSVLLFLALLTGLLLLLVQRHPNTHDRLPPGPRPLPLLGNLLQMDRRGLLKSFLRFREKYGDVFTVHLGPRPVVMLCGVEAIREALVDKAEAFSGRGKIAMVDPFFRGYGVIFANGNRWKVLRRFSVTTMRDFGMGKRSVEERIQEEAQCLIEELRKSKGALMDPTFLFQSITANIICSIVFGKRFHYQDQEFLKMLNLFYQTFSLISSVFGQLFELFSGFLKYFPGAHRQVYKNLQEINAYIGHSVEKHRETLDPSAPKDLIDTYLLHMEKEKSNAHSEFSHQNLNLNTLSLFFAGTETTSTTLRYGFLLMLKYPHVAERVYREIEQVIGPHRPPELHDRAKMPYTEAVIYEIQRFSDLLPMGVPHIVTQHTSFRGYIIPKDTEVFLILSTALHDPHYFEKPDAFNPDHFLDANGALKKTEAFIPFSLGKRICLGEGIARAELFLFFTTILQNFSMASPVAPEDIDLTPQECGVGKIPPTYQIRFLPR
Put plainly: Inhibition of human recombinant CYP2B6 expressed in baculovirus-infected insect cells preincubated for 15 mins followed by substrate addition measured after 30 mins by luminescence assay. Type of data set: ADME. Particulars: recombinant enzyme, 0.5 h.

The target of the next data set is Cytochrome P450 2D6 (Homo sapiens, UniProt P10635). Put plainly: Inhibition of human recombinant CYP2D6 expressed in baculovirus-infected insect cells preincubated for 15 mins followed by substrate addition measured after 30 mins by luminescence assay. Type of data set: ADME. The note with it: recombinant enzyme, 0.5 h.
Another data set deals with T2, Cytochrome P450 2C8 (Homo sapiens, UniProt P10632).
T2 sequence (P10632 whole entry): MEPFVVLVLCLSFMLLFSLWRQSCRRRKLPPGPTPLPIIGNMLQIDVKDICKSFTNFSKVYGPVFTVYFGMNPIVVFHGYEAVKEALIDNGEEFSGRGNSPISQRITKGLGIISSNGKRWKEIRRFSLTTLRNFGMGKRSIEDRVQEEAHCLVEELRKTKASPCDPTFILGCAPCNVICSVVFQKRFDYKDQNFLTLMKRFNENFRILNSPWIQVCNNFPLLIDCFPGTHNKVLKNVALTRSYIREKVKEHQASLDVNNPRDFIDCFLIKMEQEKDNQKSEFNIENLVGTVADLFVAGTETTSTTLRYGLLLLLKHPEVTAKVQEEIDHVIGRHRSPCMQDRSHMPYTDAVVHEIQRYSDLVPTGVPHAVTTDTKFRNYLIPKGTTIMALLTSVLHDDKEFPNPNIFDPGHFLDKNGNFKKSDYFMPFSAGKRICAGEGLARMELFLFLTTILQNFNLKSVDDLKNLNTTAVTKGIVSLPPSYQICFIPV
Nature of the data set: Inhibition of human recombinant CYP2C8 expressed in baculovirus-infected insect cells preincubated for 15 mins followed by substrate addition measured after 30 mins by luminescence assay. The note with it: recombinant enzyme, 0.5 h. Type of data set: ADME.

The next data set addresses T3, Cytochrome P450 1A2 (Homo sapiens, UniProt P05177).
T3 sequence (P05177 whole entry): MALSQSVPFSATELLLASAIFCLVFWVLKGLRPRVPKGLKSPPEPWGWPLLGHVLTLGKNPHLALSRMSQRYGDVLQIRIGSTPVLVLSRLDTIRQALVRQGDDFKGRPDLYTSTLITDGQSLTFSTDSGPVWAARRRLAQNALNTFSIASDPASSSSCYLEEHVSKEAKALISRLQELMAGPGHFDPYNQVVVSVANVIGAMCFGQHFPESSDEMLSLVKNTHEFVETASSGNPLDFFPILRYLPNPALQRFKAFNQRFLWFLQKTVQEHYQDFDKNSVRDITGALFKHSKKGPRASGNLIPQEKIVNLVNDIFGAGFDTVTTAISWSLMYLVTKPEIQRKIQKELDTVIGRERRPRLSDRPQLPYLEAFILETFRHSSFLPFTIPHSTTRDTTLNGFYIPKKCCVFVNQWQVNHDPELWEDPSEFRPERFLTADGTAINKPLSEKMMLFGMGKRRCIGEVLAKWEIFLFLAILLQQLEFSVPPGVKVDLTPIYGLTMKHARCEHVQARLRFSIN
Nature of the data set: Inhibition of human recombinant CYP1A2 expressed in baculovirus-infected insect cells preincubated for 15 mins followed by substrate addition measured after 30 mins by luminescence assay. The format is ADME. The note with it: recombinant enzyme, 0.5 h.

Another data set has as its target Cytochrome P450 2C9 (Homo sapiens, UniProt P11712). Nature of the data set: Inhibition of human recombinant CYP2C9 expressed in baculovirus-infected insect cells preincubated for 15 mins followed by substrate addition measured after 30 mins by luminescence assay. Particulars: recombinant enzyme, 0.5 h. The format is ADME.
Data set [4] is described as follows: AUC in NMRI mouse at 1 mg/kg, iv and 5 mg/kg, po by LC-MS/MS analysis. The format is ADME, organism-based. Particulars: plasma.
The test system of data set [5] is Plasmodium falciparum. Nature of the data set: Antimalarial activity against drug-sensitive Plasmodium falciparum NF54. Type of data set: functional, organism-based.
The nature of data set [6]: Volume of distribution at steady state in NMRI mouse at 1 mg/kg, iv by LC-MS/MS analysis. Also on record: dose 1 mg/kg, route intravenous. Particulars: in vivo, read-out: Vdss. Type of data set: ADME, organism-based.
Data set [7] has as its system Plasmodium berghei. Put plainly: Antimalarial activity against Plasmodium berghei ANKA expressing GFP infected in NMRI mouse assessed as mean survival days at 100 mg/kg/day, po qd for 4 days measured at 24 hrs after last dose. The format is functional. The method in brief:
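P. berghei-infected mice dosed orally once daily on days 0–3, starting 4 h postinfection, in groups of 3, 10, 30 and 100 mg/kg/day. Red blood cell parasitemia and plasma exposure measured on day 4, 24 h after the last dose. Mean survival days then monitored over 26 further days.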

Data set [8] in a line: Terminal half life in NMRI mouse at 5 mg/kg, po by LC-MS/MS analysis. The format is ADME, organism-based. The arrangement: dose 5 mg/kg, route oral. Particulars: in vivo, read-out: beta t1/2 (converted).
In data set [9] the test system is Plasmodium falciparum. Put plainly: Antimalarial activity against mefloquine-resistant Plasmodium falciparum TM91C235. Type of data set: functional, organism-based.
Data set [10] can be described thus: Oral bioavailability in NMRI mouse at 5 mg/kg by LC-MS/MS analysis. Type of data set: ADME, organism-based. The note with it: in vivo.
For data set [11], the system named is Plasmodium berghei. Put plainly: Antimalarial activity against Plasmodium berghei ANKA expressing GFP infected in po dosed NMRI mouse assessed as reduction in parasitemia administered qd for 4 days measured at 24 hrs after last dose. Type of data set: functional. The method in brief: (§2)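 P. berghei-infected mice dosed orally once daily on days 0–3, first dose 4 h postinfection, at 3, 10, 30 and 100 mg/kg/day. Red blood cell parasitemia and plasma exposure measured on day 4, 24 h after last dose; ED50 derived from dose-response; survival then monitored for 26 further days as mean survival days.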

Data set [12] concerns Plasmodium falciparum. Put plainly: Antimalarial activity against chloroquine, pyrimethamine, sulfadoxine and quinine-resistant Plasmodium falciparum W2. The format is functional, organism-based.
The test system of data set [13] is Plasmodium falciparum. Put plainly: Antimalarial activity against chloroquine, pyrimethamine, cycloguanil-resistant Plasmodium falciparum 7G8. Type of data set: functional, organism-based.
Data set [14] concerns Plasmodium berghei. Put plainly: Antimalarial activity against Plasmodium berghei ANKA expressing GFP infected in NMRI mouse assessed as reduction in parasitemia at 100 mg/kg/day, po qd for 4 days measured at 24 hrs after last dose relative to control. The arrangement: scale not given: the % may be the effect or the level left. Type of data set: functional. The method, boiled down: as §2

Data set [15] has as its system Plasmodium falciparum. Nature of the data set: Antimalarial activity against chloroquine, pyrimethamine, quinine-resistant Plasmodium falciparum V1S. The format is functional. The note with it: VS/1.
A short description of data set [16]: Cmax in NMRI mouse at 1 mg/kg, iv and 5 mg/kg, po by LC-MS/MS analysis. Type of data set: ADME, organism-based. The note with it: in vivo.
In data set [17] the test system is Plasmodium falciparum. Put plainly: Antimalarial activity against chloroquine, pyrimethamine, sulfadoxine, quinine and mefloquine-sensitive Plasmodium falciparum D6. Type of data set: functional, organism-based.
Data set [18] concerns Plasmodium falciparum. Put plainly: Antimalarial activity against chloroquine and pyrimethamine-resistant Plasmodium falciparum K1. The format is functional, organism-based. The method in brief:
as §1

In general, IC50 refers to the concentration at which inhibition is half-maximal. A word on the AUC: it is the area under the concentration-time curve, a measure of exposure. The term bioavailability denotes dose-corrected exposure relative to a reference, in per cent. A word on the ED50: it is the dose that gives a 50% effect, or the effect in half of the subjects. The term Cmax denotes the peak of the concentration-time curve.

Structures are written as SMILES. Active and inactive are the calls of the source. The rule behind the calls is not given here.

Chain of Cytochrome P450 2D6 (P10635 whole entry): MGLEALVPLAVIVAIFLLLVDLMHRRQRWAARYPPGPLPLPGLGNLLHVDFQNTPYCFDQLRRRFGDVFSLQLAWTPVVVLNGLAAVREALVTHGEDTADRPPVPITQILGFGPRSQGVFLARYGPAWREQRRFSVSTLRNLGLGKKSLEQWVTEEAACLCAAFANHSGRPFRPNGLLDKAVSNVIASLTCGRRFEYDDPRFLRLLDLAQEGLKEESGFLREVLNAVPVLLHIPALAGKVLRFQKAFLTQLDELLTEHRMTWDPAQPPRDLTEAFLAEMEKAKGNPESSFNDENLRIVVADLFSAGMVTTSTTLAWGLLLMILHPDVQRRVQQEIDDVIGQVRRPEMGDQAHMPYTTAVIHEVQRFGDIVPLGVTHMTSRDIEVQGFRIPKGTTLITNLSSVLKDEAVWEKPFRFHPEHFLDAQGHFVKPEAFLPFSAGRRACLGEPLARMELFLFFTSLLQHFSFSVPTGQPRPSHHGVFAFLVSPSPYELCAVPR
Chain of Cytochrome P450 2C19 (P33261 whole entry): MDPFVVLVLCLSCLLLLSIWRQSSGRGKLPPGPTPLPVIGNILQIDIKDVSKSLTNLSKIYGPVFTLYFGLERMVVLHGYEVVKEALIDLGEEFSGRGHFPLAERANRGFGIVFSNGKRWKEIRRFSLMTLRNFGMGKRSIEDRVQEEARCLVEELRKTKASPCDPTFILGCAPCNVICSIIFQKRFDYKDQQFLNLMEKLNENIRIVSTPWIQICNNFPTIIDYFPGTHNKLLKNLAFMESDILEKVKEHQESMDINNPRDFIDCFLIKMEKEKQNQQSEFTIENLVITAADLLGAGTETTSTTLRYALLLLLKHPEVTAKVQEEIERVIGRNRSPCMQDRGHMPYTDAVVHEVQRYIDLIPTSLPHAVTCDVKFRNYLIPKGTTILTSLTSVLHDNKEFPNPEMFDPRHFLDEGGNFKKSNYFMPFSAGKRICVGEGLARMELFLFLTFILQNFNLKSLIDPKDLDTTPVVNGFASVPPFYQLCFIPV
Chain of Cytochrome P450 3A4 (P08684 whole entry): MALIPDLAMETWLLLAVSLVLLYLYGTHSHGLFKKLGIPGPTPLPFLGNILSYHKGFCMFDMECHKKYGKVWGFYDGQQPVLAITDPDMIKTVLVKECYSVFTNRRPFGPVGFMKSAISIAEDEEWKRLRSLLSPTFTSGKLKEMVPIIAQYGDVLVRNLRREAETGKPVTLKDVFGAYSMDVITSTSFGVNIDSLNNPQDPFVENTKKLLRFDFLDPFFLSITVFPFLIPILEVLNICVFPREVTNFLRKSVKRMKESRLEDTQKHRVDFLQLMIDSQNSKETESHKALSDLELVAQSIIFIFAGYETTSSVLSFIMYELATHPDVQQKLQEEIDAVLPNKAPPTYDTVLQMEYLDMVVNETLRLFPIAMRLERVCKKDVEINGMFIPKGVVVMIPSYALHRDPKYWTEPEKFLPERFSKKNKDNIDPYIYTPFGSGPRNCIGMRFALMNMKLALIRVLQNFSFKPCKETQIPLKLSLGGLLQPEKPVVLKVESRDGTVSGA
Chain of Voltage-gated inwardly rectifying potassium channel KCNH2 (Q12809 whole entry): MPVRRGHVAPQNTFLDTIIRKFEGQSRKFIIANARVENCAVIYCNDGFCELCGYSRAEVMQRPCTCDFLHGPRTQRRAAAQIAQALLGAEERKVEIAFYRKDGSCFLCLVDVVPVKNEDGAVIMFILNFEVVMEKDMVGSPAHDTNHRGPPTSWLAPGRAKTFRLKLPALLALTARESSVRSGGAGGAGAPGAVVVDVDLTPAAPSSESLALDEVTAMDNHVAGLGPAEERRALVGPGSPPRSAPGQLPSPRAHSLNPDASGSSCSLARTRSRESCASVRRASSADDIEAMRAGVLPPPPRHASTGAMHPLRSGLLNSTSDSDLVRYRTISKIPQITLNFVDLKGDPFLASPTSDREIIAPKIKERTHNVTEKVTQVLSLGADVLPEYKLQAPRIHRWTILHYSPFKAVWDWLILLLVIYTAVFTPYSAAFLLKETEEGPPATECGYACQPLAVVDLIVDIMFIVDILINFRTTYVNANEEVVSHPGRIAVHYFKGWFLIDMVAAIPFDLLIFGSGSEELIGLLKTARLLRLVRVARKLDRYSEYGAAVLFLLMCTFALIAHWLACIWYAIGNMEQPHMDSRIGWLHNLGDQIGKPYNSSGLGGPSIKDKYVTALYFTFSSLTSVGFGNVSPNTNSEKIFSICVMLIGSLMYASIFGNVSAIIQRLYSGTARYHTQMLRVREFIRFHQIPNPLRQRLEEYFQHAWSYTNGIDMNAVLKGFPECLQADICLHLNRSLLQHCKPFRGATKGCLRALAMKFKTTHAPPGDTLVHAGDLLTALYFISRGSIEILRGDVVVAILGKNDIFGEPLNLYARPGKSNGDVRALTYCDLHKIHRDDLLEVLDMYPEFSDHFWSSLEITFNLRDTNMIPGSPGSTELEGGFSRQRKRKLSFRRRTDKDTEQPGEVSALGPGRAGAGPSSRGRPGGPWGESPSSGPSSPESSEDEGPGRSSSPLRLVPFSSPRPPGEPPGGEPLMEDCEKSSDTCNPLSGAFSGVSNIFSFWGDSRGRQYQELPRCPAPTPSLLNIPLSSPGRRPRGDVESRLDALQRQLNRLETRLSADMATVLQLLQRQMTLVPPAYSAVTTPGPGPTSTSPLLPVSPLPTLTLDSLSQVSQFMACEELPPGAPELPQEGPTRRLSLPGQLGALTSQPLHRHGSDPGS
Chain of Cytochrome P450 2C9 (P11712 whole entry): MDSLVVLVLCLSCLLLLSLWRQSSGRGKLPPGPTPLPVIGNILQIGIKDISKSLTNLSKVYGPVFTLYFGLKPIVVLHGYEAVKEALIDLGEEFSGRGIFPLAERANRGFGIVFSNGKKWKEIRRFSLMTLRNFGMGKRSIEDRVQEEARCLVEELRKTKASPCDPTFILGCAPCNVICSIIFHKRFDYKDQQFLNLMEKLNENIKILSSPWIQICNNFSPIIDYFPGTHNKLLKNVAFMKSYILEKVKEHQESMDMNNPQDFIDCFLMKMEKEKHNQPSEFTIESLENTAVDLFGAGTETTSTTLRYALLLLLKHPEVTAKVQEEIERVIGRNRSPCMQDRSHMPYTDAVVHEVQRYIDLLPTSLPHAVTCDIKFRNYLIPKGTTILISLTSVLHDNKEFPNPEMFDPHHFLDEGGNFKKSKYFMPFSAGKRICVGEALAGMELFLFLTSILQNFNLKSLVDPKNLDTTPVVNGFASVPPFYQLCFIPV

Take `O=C1CN(Cc2ccccc2)CCN1CC(O)Cn1c2ccc(Cl)cc2c2cc(Cl)ccc21` (stereo not given): the IC50 with Plasmodium falciparum [1] was 344 nM.

For the compound `FC(CN1CCN(CC2CCCCC2)CC1)Cn1c2ccc(Br)cc2c2cc(Br)ccc21` (stereo not given), the IC50 with Plasmodium falciparum [1] worked out at 106 nM.

In the case of `CC12CCC(CN(CC(O)Cn3c4ccc(Cl)cc4c4cc(Cl)ccc43)C1)C2(C)C` (stereo not given), 57 nM corresponded to half-maximal inhibition with Plasmodium falciparum [2] (IC50).

As to `COC(CN1CCN(Cc2ccccc2)CC1)Cn1c2ccccc2c2ccccc21` (stereo not given), the IC50 in the data set with Plasmodium falciparum [1] came to 3310 nM.

Consider `O[C@@H](CNC1CCCCC1)Cn1c2ccc(Br)cc2c2cc(Br)ccc21`, for which the “inhibition (INH)” value (at Cytochrome P450 2C19; on Cytochrome P450 3A4; in data set [3]; on Cytochrome P450 2B6; at Cytochrome P450 2D6; at Cytochrome P450 2C8) was “Active” throughout. Also, the “inhibition (INH)” value at Cytochrome P450 1A2 and on Cytochrome P450 2C9 was “Active” throughout. The outcome with Plasmodium falciparum [1] was Active.

For the compound `OC(CN1CCN(Cc2ccccc2)CC1)Cn1c2ccc(Br)cc2c2cc(Br)ccc21` (stereo not given), the IC50 in the data set with Plasmodium falciparum [1] was 27 nM.

In the case of `O=C(CN1CCN(CC2CCCCC2)CC1)Cn1c2ccc(Cl)cc2c2cc(Cl)ccc21`, the IC50 with Plasmodium falciparum [1] was 448 nM.

For the compound `Clc1ccc2c(c1)c1cc(Cl)ccc1n2CCCN1CCN(CC2CCCCC2)CC1`, the IC50 with Plasmodium falciparum [1] amounted to 707 nM.

The compound `C[C@@H]1CC[C@H]2[C@@H](C)C(=O)O[C@@H]3O[C@@]4(C)CC[C@@H]1[C@]32OO4` [ARTEMISININ] gave a concentration for half-maximal inhibition (IC50) in the data set on Plasmodium falciparum [2] of 5.4 nM.

With `OC(CN1CCN(CC2CCCCC2)CC1)Cn1c2ccc(Cl)cc2c2cc(Cl)ccc21` (stereo not given), the area under the curve (AUC) in data set [4] is 1580 ng·h/mL. In addition, the outcome in the data set with Plasmodium falciparum [5], in the data set on Plasmodium berghei [7], with Plasmodium falciparum [9], in the data set on Plasmodium falciparum [12], in the data set with Plasmodium falciparum [13] and in the data set with Plasmodium falciparum [15] was Active. The outcome in the data set with Plasmodium falciparum [17] and in the data set with Plasmodium falciparum [18] was Active. Also, the Vd in data set [6] turned out to be 15 L/kg. Further, the half-life in [8] is 8 h. This compound also displayed a bioavailability in data set [10] of 50%. In addition, the values for the Activity result in the data set on Plasmodium berghei [11] and with Plasmodium berghei [14] were “Dose dependent effect” and 99.93%, respectively. Further, in the data set on Plasmodium berghei [11], the ED50 came to 34.5 mg/kg/day. For the same compound, in the data set with Plasmodium falciparum [1], the half-maximal inhibitory concentration (IC50) turned out to be 16 nM. Besides, the peak level in data set [16] (Cmax) was 135 ng/mL.

Consider `OC(CN1CCN(Cc2ccccc2)CC1)Cn1c2ccccc2c2cc(Cl)ccc21` (stereo not given), for which the half-inhibitory concentration (IC50) with Plasmodium falciparum [1] turned out to be 165 nM.

For `OC(CN1CCN(Cc2ccccc2)CC1)Cn1c2ccccc2c2ccccc21` (stereo not given), the IC50 in the data set with Plasmodium falciparum [1] stood at 275 nM.

`O[C@H](CNC1CCCCC1)Cn1c2ccc(Br)cc2c2cc(Br)ccc21`: the “inhibition (INH)” value (at Cytochrome P450 2C19; on Cytochrome P450 3A4; in [3]; on Cytochrome P450 2B6; on Cytochrome P450 2D6; at Cytochrome P450 2C8) was “Active” each time. The “inhibition (INH)” value at Cytochrome P450 1A2 and on Cytochrome P450 2C9 was “Active” in each case. In the data set with Plasmodium falciparum [1], the outcome was Active.
